Data as given in ChEMBL document CHEMBL4689842, “EUbOPEN Chemogenomics Library wave 1” (2021).

Experiments:
U2OS [1] = assay: Multiplex assay against U2OS; assay type: toxicity, cell-based; conditions: human
Outline: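 With compound added, live cells were imaged on a CQ1 microscope at 37°C and 5% CO2; staining with Hoechst33342, BioTracker Green Microtubule Cytoskeleton Dye, MitoTracker Red and Annexin V Alexa Fluor 680 had been done at seeding. The CellPathfinder machine-learning gating scheme split cells into Hoechst high-intensity objects or normal cells, normal cells into healthy, pyknosed or fragmented nuclei, and pyknosed cells into mitotic or apoptotic. The tubulin, mitochondrial-mass and membrane-permeability phenotypes are per cents of healthy-nucleus cells.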

U2OS [2] = assay: Incucyte cell viability with U2OS; assay type: toxicity, cell-based; conditions: human, 10 µM, compound concentration 10 uM; note: filed as whole numbers so only -1 and 0 and 1 occur
[3] = 12 h, 1 µM, compound concentration 1 uM, replicate 1
[4] = 12 h, 1 µM, compound concentration 1 uM, replicate 2
[5] = 12 h, 10 µM, compound concentration 10 uM, replicate 1
[6] = 12 h, 10 µM, compound concentration 10 uM, replicate 2
[7] = 24 h, 1 µM, compound concentration 1 uM, replicate 1
[8] = 24 h, 1 µM, compound concentration 1 uM, replicate 2
[9] = 24 h, 10 µM, compound concentration 10 uM, replicate 1
[10] = 24 h, 10 µM, compound concentration 10 uM, replicate 2
[11] = 48 h, 1 µM, compound concentration 1 uM, replicate 1
[12] = 48 h, 1 µM, compound concentration 1 uM, replicate 2
[13] = 48 h, 10 µM, compound concentration 10 uM, replicate 1
[14] = 48 h, 10 µM, compound concentration 10 uM, replicate 2

Structure (SMILES): COc1cc2c(NC3CCN(C(C)C)CC3)nc(N3CCC(F)(F)CC3)nc2cc1OCCCN1CCCC1
- Population Apoptotic (%) (U2OS [1]; [3]): 44%
- Population Fragmented Nuclei (%) (U2OS [1]; [3]): 10%
- Population Healthy Nuclei (%) (U2OS [1]; [3]): 72%
- Population Hoechst High Intensity Objects (%) (U2OS [1]; [3]): 13%
- Population Mitochondria Different-Phenotype (%) (U2OS [1]; [3]): 17%
- Population Mitotic Cells (%) (U2OS [1]; [3]): 55%
- Population Normal (%) (U2OS [1]; [3]): 86%
- Population Pyknosed Nuclei (%) (U2OS [1]; [3]): 17%
- Total Cell Count (U2OS [1]; [3]): 136
- Population Apoptotic (%) (U2OS [1]; [4]): 30%
- Population Fragmented Nuclei (%) (U2OS [1]; [4]): 20%
- Population Healthy Nuclei (%) (U2OS [1]; [4]): 67%
- Population Hoechst High Intensity Objects (%) (U2OS [1]; [4]): 5%
- Population Membrane Permeable-Phenotype (%) (U2OS [1]; [4]): 3%
- Population Mitochondria Different-Phenotype (%) (U2OS [1]; [4]): 22%
- Population Mitotic Cells (%) (U2OS [1]; [4]): 70%
- Population Normal (%) (U2OS [1]; [4]): 94%
- Population Pyknosed Nuclei (%) (U2OS [1]; [4]): 11%
- Population Tubulin-Different-Phenotype (%) (U2OS [1]; [4]): 19%
- Total Cell Count (U2OS [1]; [4]): 105
- Population Apoptotic (%) (U2OS [1]; [5]): 68%
- Population Fragmented Nuclei (%) (U2OS [1]; [5]): 14%
- Population Healthy Nuclei (%) (U2OS [1]; [5]): 71%
- Population Hoechst High Intensity Objects (%) (U2OS [1]; [5]): 8%
- Population Membrane Permeable-Phenotype (%) (U2OS [1]; [5]): 27%
- Population Mitochondria Different-Phenotype (%) (U2OS [1]; [5]): 98%
- Population Mitotic Cells (%) (U2OS [1]; [5]): 31%
- Population Normal (%) (U2OS [1]; [5]): 91%
- Population Pyknosed Nuclei (%) (U2OS [1]; [5]): 14%
- Population Tubulin-Different-Phenotype (%) (U2OS [1]; [5]): 100%
- Total Cell Count (U2OS [1]; [5]): 181
- Population Apoptotic (%) (U2OS [1]; [6]): 66%
- Population Fragmented Nuclei (%) (U2OS [1]; [6]): 11%
- Population Healthy Nuclei (%) (U2OS [1]; [6]): 76%
- Population Membrane Permeable-Phenotype (%) (U2OS [1]; [6]): 66%
- Population Mitochondria Different-Phenotype (%) (U2OS [1]; [6]): 97%
- Population Mitotic Cells (%) (U2OS [1]; [6]): 33%
- Population Pyknosed Nuclei (%) (U2OS [1]; [6]): 11%
- Population Tubulin-Different-Phenotype (%) (U2OS [1]; [6]): 97%
- Total Cell Count (U2OS [1]; [6]): 89
- Population Apoptotic (%) (U2OS [1]; [7]): 31%
- Population Fragmented Nuclei (%) (U2OS [1]; [7]): 9%
- Population Healthy Nuclei (%) (U2OS [1]; [7]): 65%
- Population Hoechst High Intensity Objects (%) (U2OS [1]; [7]): 11%
- Population Membrane Permeable-Phenotype (%) (U2OS [1]; [7]): 0%
- Population Mitochondria Different-Phenotype (%) (U2OS [1]; [7]): 8%
- Population Mitotic Cells (%) (U2OS [1]; [7]): 68%
- Population Normal (%) (U2OS [1]; [7]): 88%
- Population Pyknosed Nuclei (%) (U2OS [1]; [7]): 24%
- Population Tubulin-Different-Phenotype (%) (U2OS [1]; [7]): 9%
- Total Cell Count (U2OS [1]; [7]): 157
- Population Apoptotic (%) (U2OS [1]; [8]): 29%
- Population Fragmented Nuclei (%) (U2OS [1]; [8]): 14%
- Population Healthy Nuclei (%) (U2OS [1]; [8]): 68%
- Population Hoechst High Intensity Objects (%) (U2OS [1]; [8]): 8%
- Population Membrane Permeable-Phenotype (%) (U2OS [1]; [8]): 2%
- Population Mitochondria Different-Phenotype (%) (U2OS [1]; [8]): 7%
- Population Mitotic Cells (%) (U2OS [1]; [8]): 70%
- Population Normal (%) (U2OS [1]; [8]): 91%
- Population Pyknosed Nuclei (%) (U2OS [1]; [8]): 16%
- Population Tubulin-Different-Phenotype (%) (U2OS [1]; [8]): 12%
- Total Cell Count (U2OS [1]; [8]): 113
- Population Apoptotic (%) (U2OS [1]; [9]): 70%
- Population Fragmented Nuclei (%) (U2OS [1]; [9]): 14%
- Population Healthy Nuclei (%) (U2OS [1]; [9]): 60%
- Population Hoechst High Intensity Objects (%) (U2OS [1]; [9]): 6%
- Population Membrane Permeable-Phenotype (%) (U2OS [1]; [9]): 56%
- Population Mitochondria Different-Phenotype (%) (U2OS [1]; [9]): 98%
- Population Mitotic Cells (%) (U2OS [1]; [9]): 30%
- Population Normal (%) (U2OS [1]; [9]): 93%
- Population Pyknosed Nuclei (%) (U2OS [1]; [9]): 24%
- Population Tubulin-Different-Phenotype (%) (U2OS [1]; [9]): 98%
- Total Cell Count (U2OS [1]; [9]): 218
- Population Apoptotic (%) (U2OS [1]; [10]): 90%
- Population Fragmented Nuclei (%) (U2OS [1]; [10]): 18%
- Population Healthy Nuclei (%) (U2OS [1]; [10]): 59%
- Population Hoechst High Intensity Objects (%) (U2OS [1]; [10]): 7%
- Population Membrane Permeable-Phenotype (%) (U2OS [1]; [10]): 82%
- Population Mitochondria Different-Phenotype (%) (U2OS [1]; [10]): 100%
- Population Mitotic Cells (%) (U2OS [1]; [10]): 9%
- Population Normal (%) (U2OS [1]; [10]): 92%
- Population Pyknosed Nuclei (%) (U2OS [1]; [10]): 22%
- Population Tubulin-Different-Phenotype (%) (U2OS [1]; [10]): 96%
- Total Cell Count (U2OS [1]; [10]): 112
- Population Apoptotic (%) (U2OS [1]; [11]): 27%
- Population Fragmented Nuclei (%) (U2OS [1]; [11]): 11%
- Population Healthy Nuclei (%) (U2OS [1]; [11]): 64%
- Population Hoechst High Intensity Objects (%) (U2OS [1]; [11]): 10%
- Population Mitochondria Different-Phenotype (%) (U2OS [1]; [11]): 4%
- Population Mitotic Cells (%) (U2OS [1]; [11]): 72%
- Population Normal (%) (U2OS [1]; [11]): 89%
- Population Pyknosed Nuclei (%) (U2OS [1]; [11]): 24%
- Population Tubulin-Different-Phenotype (%) (U2OS [1]; [11]): 15%
- Total Cell Count (U2OS [1]; [11]): 194
- Population Apoptotic (%) (U2OS [1]; [12]): 29%
- Population Fragmented Nuclei (%) (U2OS [1]; [12]): 8%
- Population Healthy Nuclei (%) (U2OS [1]; [12]): 78%
- Population Hoechst High Intensity Objects (%) (U2OS [1]; [12]): 8%
- Population Membrane Permeable-Phenotype (%) (U2OS [1]; [12]): 2%
- Population Mitochondria Different-Phenotype (%) (U2OS [1]; [12]): 8%
- Population Mitotic Cells (%) (U2OS [1]; [12]): 70%
- Population Normal (%) (U2OS [1]; [12]): 91%
- Population Pyknosed Nuclei (%) (U2OS [1]; [12]): 12%
- Population Tubulin-Different-Phenotype (%) (U2OS [1]; [12]): 24%
- Total Cell Count (U2OS [1]; [12]): 141
- Population Apoptotic (%) (U2OS [1]; [13]): 79%
- Population Fragmented Nuclei (%) (U2OS [1]; [13]): 20%
- Population Healthy Nuclei (%) (U2OS [1]; [13]): 44%
- Population Hoechst High Intensity Objects (%) (U2OS [1]; [13]): 11%
- Population Membrane Permeable-Phenotype (%) (U2OS [1]; [13]): 55%
- Population Mitochondria Different-Phenotype (%) (U2OS [1]; [13]): 100%
- Population Mitotic Cells (%) (U2OS [1]; [13]): 20%
- Population Normal (%) (U2OS [1]; [13]): 88%
- Population Pyknosed Nuclei (%) (U2OS [1]; [13]): 35%
- Population Tubulin-Different-Phenotype (%) (U2OS [1]; [13]): 92%
- Total Cell Count (U2OS [1]; [13]): 337
- Population Apoptotic (%) (U2OS [1]; [14]): 92%
- Population Fragmented Nuclei (%) (U2OS [1]; [14]): 12%
- Population Healthy Nuclei (%) (U2OS [1]; [14]): 63%
- Population Hoechst High Intensity Objects (%) (U2OS [1]; [14]): 12%
- Population Membrane Permeable-Phenotype (%) (U2OS [1]; [14]): 75%
- Population Mitochondria Different-Phenotype (%) (U2OS [1]; [14]): 97%
- Population Mitotic Cells (%) (U2OS [1]; [14]): 7%
- Population Normal (%) (U2OS [1]; [14]): 87%
- Population Pyknosed Nuclei (%) (U2OS [1]; [14]): 24%
- Population Tubulin-Different-Phenotype (%) (U2OS [1]; [14]): 88%
- Total Cell Count (U2OS [1]; [14]): 149
- Growth Rate (U2OS [2]; 0 h, replicate number 1, timepoint 0 hours): 1
- Growth Rate (U2OS [2]; 0 h, replicate number 2, timepoint 0 hours): 0
- Growth Rate (U2OS [2]; 6 h, replicate number 1, timepoint 6 hours): 1
- Growth Rate (U2OS [2]; 12 h, replicate number 1, timepoint 12 hours): 1
- Growth Rate (U2OS [2]; 18 h, replicate number 1, timepoint 18 hours): 1
- Growth Rate (U2OS [2]; 24 h, replicate number 1, timepoint 24 hours): 1
